This note sets out measurements from ChEMBL document CHEMBL1126268, “Antimitotic agents. Chiral isomers of ethyl [5-amino-1,2-dihydro-3-(4-hydroxyphenyl)-2-methylpyrido[3,4-b]pyrazin-7 -yl]carbamate” (J Med Chem, 1992).

Test [1] has as its system L1210. Nature of the test: The compound was tested in vitro for mitotic inhibition against proliferation of cultured lymphoid leukemia L1210 cells. Type of test: functional, Mus musculus. In a few lines:
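Cultured lymphoid leukemia L1210 cells exposed to agent for 12 h; mitotic index scored as cells in mitosis over total cells; value is the nanomolar concentration producing a mitotic index of 0.5.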

For test [2], the system named is P388. Nature of the test: The compound was tested in vivo for percent increase in life span against lymphocytic leukemia P388 in mice after intraperitoneal administration of 1 mg/kg dose. Type of test: functional. The conditions noted are these: Mus musculus, P388, ip. In a few lines: (§1)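 Mice bearing lymphocytic leukemia P388. The reported value is the percent increase in life span at the highest nontoxic dose tested.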

Test [3] has as its system P388. The test can be described thus: The compound was tested in vivo for percent increase in life span against lymphocytic leukemia P388 in mice after intraperitoneal administration of 30 mg/kg dose. Type of test: functional. The note with it: Mus musculus, P388, ip. The method, boiled down: as §1
Test [4] deals with L1210. Nature of the test: The compound was tested in vitro for cytotoxicity against proliferation of cultured lymphoid leukemia L1210 cells. The conditions noted are these: Mus musculus. Type of test: functional, cell-based. The method, boiled down:
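Cultured lymphoid leukemia L1210 cells exposed to agent for 48 h; value is the nanomolar concentration giving 50% of control growth.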

Test [5] concerns P388. The test can be described thus: The compound was tested in vivo for percent increase in life span against lymphocytic leukemia P388 in mice after intraperitoneal administration of 0.25 mg/kg dose. The note with it: Mus musculus, P388, ip. It is filed as functional. In a few lines:
as §1

Test [6] has as its system P388. Nature of the test: The compound was tested in vivo for percent increase in life span against lymphocytic leukemia P388 in mice after intraperitoneal administration of 0.22 mg/kg dose. It is filed as functional. The note with it: Mus musculus, P388, ip. The method, boiled down:
as §1

Test [7] deals with P388. The test can be described thus: The compound was tested in vivo for percent increase in life span against lymphocytic leukemia P388 in mice after intraperitoneal administration of 25 mg/kg dose. It is filed as functional. The note with it: Mus musculus, P388, ip. In a few lines:
as §1

Test [8] concerns P388. Nature of the test: The compound was tested in vivo for percent increase in life span against lymphocytic leukemia P388 in mice after intraperitoneal administration of 0.5 mg/kg dose. Type of test: functional. The note with it: Mus musculus, P388, ip. The method, boiled down: as §1

Usually ILS stands for how much longer treated animals lived than controls. Higher therefore signals much gain in survival. In turn, `CCOC(=O)Nc1cc2c(c(N)n1)N=C(c1ccc(OC)cc1)C(C)N2` (stereo not given) gave an MI0.5 with L1210 [1] of 0.42 nM. In the test on P388 [2], this compound returned an ILS at 1 mg/kg of 69%.

In turn, `CCOC(=O)Nc1cc2c(c(N)n1)N=C(c1ccccc1)[C@@H](C)N2` displayed an MI0.5 with L1210 [1] of 27 nM. This compound also returned an ILS at 30 mg/kg with P388 [3] of 88%.

A word on the IC50: it is the point on the concentration scale where inhibition reaches its midpoint. Lower therefore signals greater potency in that assay. Compound `CCOC(=O)Nc1cc2c(c(N)n1)N=C(c1ccc(OC(=O)NCCCl)cc1)C(C)N2` (stereo not given) came in with an IC50 in the test on L1210 [4] of 0.043 nM. For the same compound, the ILS at 1 mg/kg in the test on P388 [2] turned out to be 90%.

In the test on L1210 [4], `CCCCNC(=O)Oc1ccc(C2=Nc3c(cc(NC(=O)OCC)nc3N)NC2C)cc1` (stereo not given) had an IC50 of 0.47 nM. Besides, the ILS at 0.25 mg/kg in the test with P388 [5] stood at 120%.

The compound `CCOC(=O)Nc1cc2c(c(NC(=O)NCCCl)n1)N=C(c1ccc(OC(=O)NCCCl)cc1)C(C)N2` (stereo not given) had an IC50 in the test on L1210 [4] of 570 nM. In other words, the sub-micromolar range.

On to `CCOC(=O)Nc1cc2c(c(N)n1)N=C(c1ccc(O)cc1)[C@H](C)N2`, for which, in the test with L1210 [1], the MI0.5 came to 0.3 nM. Also, the IC50 in the test on L1210 [4] was found to be 0.18 nM. Moreover, the ILS at 0.22 mg/kg with P388 [6] was 58%.

The compound `CCOC(=O)Nc1cc2c(c(N)n1)N=C(c1ccc(O)cc1)[C@@H](C)N2` displayed an IC50 in the test with L1210 [4] of 32 nM. Besides, the ILS at 25 mg/kg with P388 [7] is 77%.

For the compound `CCOC(=O)Nc1cc2c(c(N)n1)N=C(c1ccc(OCc3ccccc3)cc1)C(C)N2` (stereo not given), the MI0.5 in the test on L1210 [1] amounted to 30 nM. This compound also returned a concentration for half-maximal inhibition (IC50) in the test on L1210 [4] of 7 nM. The compound further registered an ILS at 1 mg/kg in the test with P388 [2] of 120%.

In the test with L1210 [1], `CCOC(=O)Nc1cc2c(c(N)n1)N=C(c1ccc(O)cc1)C(C)N2` (racemic) registered an MI0.5 of 0.47 nM. The compound further showed an IC50 with L1210 [4] of 0.22 nM. In the test on P388 [8], the ILS at 0.5 mg/kg is 55%.

`CCOC(=O)Nc1cc2c(c(N)n1)N=C(c1ccccc1)C(C)N2` (racemic) came in with an MI0.5 in the test on L1210 [1] of 0.58 nM. This compound also registered an ILS at 1 mg/kg in the test with P388 [2] of 71%.

`CCOC(=O)Nc1cc2c(c(N)n1)N=C(c1ccccc1)[C@H](C)N2` [MIVOBULIN]: the MI0.5 with L1210 [1] is 0.14 nM. In the test on L1210 [4], this compound returned an IC50 of 0.09 nM. In the test on P388 [8], this compound came in with an ILS at 0.5 mg/kg of 64%.
